Assay results collected from several papers.
Lines come from different studies, so protocols differ.
Technique: competition with immobilised ligand
RPS6KA6 N-terminal kinase domain: Ribosomal protein S6 kinase alpha-6, N-terminal kinase domain (RPS6KA6, Homo sapiens, UniProt Q9UK32)
RPS6KA6 C-terminal kinase domain: Ribosomal protein S6 kinase alpha-6, C-terminal kinase domain (RPS6KA6, Homo sapiens, UniProt Q9UK32)

SMILES	target	test	conditions	remaining binding [%]
O=C1NC(c2ccccn2)Sc2ccccc21 (stereo not shown)	RPS6KA6 N-terminal kinase domain	cell-free assay	1 µM	96
CN(C)c1nccc(-c2cnc3ncccn23)n1	RPS6KA6 C-terminal kinase domain	binding	1 µM	90
O=C(NS(=O)(=O)c1ccc(NCC2CCOCC2)c([N+](=O)[O-])c1)c1ccc(N2CCN(Cc3ccc(C(F)(F)F)cc3-c3ccc(Cl)cc3)CC2)cc1Oc1cnc2[nH]ccc2c1	RPS6KA6 C-terminal kinase domain	cell-free assay	1 µM	100
COc1ccnn2ncc(-c3ccnc(N(C)C)n3)c12	RPS6KA6 C-terminal kinase domain	binding	1 µM	100
NS(=O)(=O)c1cc(NC(=O)C2(c3ccccc3Cl)CC2)ccc1Oc1cccc(Cl)c1	RPS6KA6 C-terminal kinase domain	cell-free assay	1 µM	96
FC(F)(F)Oc1cccc(-c2cnc3ccc(-c4ccncc4)nn23)c1	RPS6KA6 N-terminal kinase domain	binding	5 µM	64
Cc1cnc(Nc2ccc(C(=O)N3CCC(N4CCCC4)CC3)cc2)nc1-c1cc2ccccc2s1	RPS6KA6 C-terminal kinase domain	binding	1 µM	72
Nc1ncc2c(n1)-c1c([nH]c3ccc(C#CC4CC4)cc13)CCCC2	RPS6KA6 C-terminal kinase domain	binding	1 µM	91
O=C(c1ccc(Nc2ncc(Cl)c(-c3ccc(Cl)s3)n2)cc1)N1CCC(N2CCCC2)CC1	RPS6KA6 N-terminal kinase domain	binding	1 µM	41
COc1cnc(Nc2cccc(S(N)(=O)=O)c2)nc1N1CCN(c2ccccc2)CC1	RPS6KA6 C-terminal kinase domain	binding	1 µM	69
CN([C@@H]1CCc2c(CC(=O)O)c3ccccc3n2C1)S(=O)(=O)c1ccc(F)cc1	RPS6KA6 C-terminal kinase domain	cell-free assay	1 µM	100
CN(c1nccc(-c2cnn3ncccc23)n1)C1CC1	RPS6KA6 N-terminal kinase domain	binding	1 µM	83
O=C(NCC1CCOCC1)c1n[nH]cc1NC(=O)c1c(F)cccc1F	RPS6KA6 C-terminal kinase domain	binding	1 µM	99
CCN1CCN(Cc2ccc(C(=O)Nc3ccc(C)c(Oc4ccc5c(c4)CC(=O)N5)c3)cc2C(F)(F)F)CC1	RPS6KA6 N-terminal kinase domain	binding	1 µM	100
O=C(c1ccc(Nc2ncc(Cl)c(-c3cc4ccccc4s3)n2)cc1)N1CCC(N2CCCC2)CC1	RPS6KA6 N-terminal kinase domain	binding	1 µM	46
O=C(Nc1c[nH]nc1C(=O)NC1CCNCC1)c1cc(F)cc(F)c1	RPS6KA6 N-terminal kinase domain	binding	1 µM	94

SMILES	target	test	conditions	remaining binding [%]
CN(C)c1nccc(-c2cnn3ncccc23)n1	RPS6KA6 N-terminal kinase domain	binding	1 µM	92
c1cncc(-c2cccc(Nc3nccc(NC4CCCCC4)n3)c2)c1	RPS6KA6 C-terminal kinase domain	binding	10 µM	87
Cn1nc(C(F)(F)F)cc1-c1cnc(N2CCc3cc(S(=O)(=O)Nc4c(F)cc(Cl)cc4F)cc(N4CCCC4=O)c32)nc1	RPS6KA6 N-terminal kinase domain	cell-free assay	1 µM	85
Cc1cnn2ncc(-c3ccnc(N(C)C)n3)c2c1	RPS6KA6 N-terminal kinase domain	binding	1 µM	82
CN(C)C(=O)Cn1cc(-c2nc(C3(c4ccc(-c5cnc(N)nc5)cc4)CC3)no2)cn1	RPS6KA6 N-terminal kinase domain	cell-free assay	1 µM	83
COc1ncc2cc3ccccc3nc2c1C#N	RPS6KA6 N-terminal kinase domain	cell-free assay	5 µM	100
O=C(NCCCN1CCOCC1)c1ccc(Nc2nccc(-c3cc4ccccc4s3)n2)cc1	RPS6KA6 N-terminal kinase domain	binding	1 µM	67
CNC(=O)[C@@H]1CC[C@@H](n2c(-c3ccc4cnccc4c3)nc3ccc(C(=O)NCc4cccc(C(N)=O)c4)cc32)C1	RPS6KA6 N-terminal kinase domain	binding	1 µM	100
O=C(NCCCN1CCOCC1)c1ccc(Nc2ncc(Cl)c(-c3ccc(Cl)s3)n2)cc1	RPS6KA6 C-terminal kinase domain	binding	1 µM	85
COc1cnc(Nc2cccc(S(N)(=O)=O)c2)nc1N1CCN(c2ccccc2)C(=O)C1	RPS6KA6 N-terminal kinase domain	binding	1 µM	79
COc1cc(-c2cn(C3CCc4ccccc4N(CC(F)(F)F)C3=O)nn2)ccc1-n1ccc(C)n1 (stereo not shown)	RPS6KA6 N-terminal kinase domain	cell-free assay	1 µM	81
CC1CCCN1c1nccc(-c2cnn3ncccc23)n1 (stereo not shown)	RPS6KA6 C-terminal kinase domain	binding	1 µM	100
O=C(c1ccc(Nc2nccc(-c3cc4ccccc4s3)n2)cc1)N1CCC(N2CCCC2)CC1	RPS6KA6 C-terminal kinase domain	binding	1 µM	63
N[C@@H]1CCN(c2nccc(-c3cnn4ncccc34)n2)C1	RPS6KA6 N-terminal kinase domain	binding	1 µM	100
Cc1cc(-n2nc(Cc3cc(F)cc(C(F)(F)F)c3)nc2C)ccc1C(N)=O	RPS6KA6 N-terminal kinase domain	cell-free assay	1 µM	89
